Results published in ChEMBL document CHEMBL4266059, “Synthesis of Cyanoenone-Modified Diterpenoid Analogs as Novel Bmi-1-Mediated Antitumor Agents” (ACS Med Chem Lett, 2018).
Active and inactive are the calls of the source. The rule behind the calls is not given here.

System: HCT-116
Assay: Effect on total H2A protein expression in human HCT116 cells at 0.5 to 4 uM after 8 hrs by Western blot analysis
Format: functional, cell-based
Details: not given
In short: (§1)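 HCT116 cells treated with test agents at the indicated concentrations for 8 h. Bmi-1, H2A-K119 ubiquitinated H2A (ub-H2A), total H2A and Ring1b detected by Western blot.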

SMILES	Activity
COc1cc(Br)c(Nc2nc(-c3c(C)nc4ncccn34)cs2)c(Br)c1	inactive

System: not listed separately
Assay: Selectivity index, ratio of IC50 for HAF to IC50 for human HT-29 cells
Format: toxicity
Details: HAF cells versus HT-29 cells, read-out: Ratio IC50

SMILES	selectivity ratio
CC1(C)C(=O)C(C#N)=C[C@]2(C)c3cc(O)c(C(=O)Nc4ccc(OC(F)(F)F)cc4)cc3CC[C@@H]12	4.5 to 6.9
COc1cc2c(cc1C(=O)Nc1cccc(OC(F)(F)F)c1)CC[C@H]1C(C)(C)C(=O)C(C#N)=C[C@]21C	6.2 to 8.3
COc1cc(Br)c(Nc2nc(-c3c(C)nc4ncccn34)cs2)c(Br)c1	1.6 to 1.7
COc1cc2c(cc1C(=O)NCc1ccc(OC(F)(F)F)cc1)CC[C@H]1C(C)(C)C(=O)C(C#N)=C[C@]21C	3.2 to 5
COc1cc2c(cc1C(=O)Nc1ccc(OC(F)(F)F)cc1)CC[C@H]1C(C)(C)C(=O)C=C[C@]21C	3 to 3.8

System: HCT-116
Assay: Antimigratory activity against human HCT116 cells after 24 hrs by crystal violet staining based transwell migration assay
Format: functional, cell-based
Details: not given
In short: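 HCT116 cells were tested for migration through a transwell chamber at 0.5 and 1 μM, compared against an untreated (0 μM) control. Significance was assessed versus that control.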

SMILES	Activity
COc1cc(Br)c(Nc2nc(-c3c(C)nc4ncccn34)cs2)c(Br)c1	Dose-dependent effect

System: Mus musculus
Assay: Decrease in Bmi1 expression in tumors of nude mouse xenografted with human HCT116 cells at 10 mg/kg/day, ip for 18 days by IHC analysis
Format: functional, organism-based
Details: not given
In short: (§2)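 Subcutaneous HCT116 xenografts in nude mice, randomized into groups of n = 6. Dosing was daily intraperitoneal injection for 18 days with DMSO as vehicle control. Mice were then sacrificed, and excised tumors were stained by immunohistochemistry for Ki67 and Bmi-1, compared with vehicle-treated controls.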

SMILES	Activity
COc1cc(Br)c(Nc2nc(-c3c(C)nc4ncccn34)cs2)c(Br)c1	Active

System: HCT-8
Assay: Antiproliferative activity against human HCT8 cells after 72 hrs by SRB assay
Format: functional, cell-based
Details: HCT-8, 72 h

IC50 [nM]	SMILES
580	COc1cc2c(cc1C(=O)Nc1cccc(OC(F)(F)F)c1)CC[C@H]1C(C)(C)C(=O)C(C#N)=C[C@]21C
1600	COc1cc2c(cc1C(=O)NCc1ccc(OC(F)(F)F)cc1)CC[C@H]1C(C)(C)C(=O)C(C#N)=C[C@]21C

Second part, the compound before the results:

SMILES	IC50 [nM]
CC1(C)C(=O)C(C#N)=C[C@]2(C)c3cc(O)c(C(=O)Nc4ccc(OC(F)(F)F)cc4)cc3CC[C@@H]12	3060
COc1cc(Br)c(Nc2nc(-c3c(C)nc4ncccn34)cs2)c(Br)c1	590
COc1cc2c(cc1C(=O)Nc1ccc(OC(F)(F)F)cc1)CC[C@H]1C(C)(C)C(=O)C=C[C@]21C	5670

System: Mus musculus
Assay: Toxicity in nude mouse xenografted with human HCT116 cells assessed as change in body weight at 10 mg/kg/day, ip for 18 days
Format: organism-based
Details: in vivo, 432 h

SMILES	Activity
COc1cc(Br)c(Nc2nc(-c3c(C)nc4ncccn34)cs2)c(Br)c1	Non-Toxic

System: HCT-116
Assay: Effect on total Ring1b protein expression in human HCT116 cells at 0.5 to 4 uM after 8 hrs by Western blot analysis
Format: functional, cell-based
Details: not given
In short: as §1

SMILES	Activity
COc1cc(Br)c(Nc2nc(-c3c(C)nc4ncccn34)cs2)c(Br)c1	inactive

System: HCT-116
Assay: Inhibition of cancer stem cell proliferation in human HCT116 cells assessed as CD133/CD44-positive cell population at 1 uM after 48 hrs by flow cytometry (reference value: 85.1 to 86.6%)
Format: functional
Parameters: scale not given: the % may be the effect or the level left
Details: not given

SMILES	Activity [%]
COc1cc(Br)c(Nc2nc(-c3c(C)nc4ncccn34)cs2)c(Br)c1	79.7

System: HT-29
Assay: Antiproliferative activity against human HT-29 cells after 72 hrs by SRB assay
Format: functional, cell-based
Details: HT-29, 72 h

IC50 [nM]	SMILES
560	COc1cc2c(cc1C(=O)Nc1cccc(OC(F)(F)F)c1)CC[C@H]1C(C)(C)C(=O)C(C#N)=C[C@]21C
1370	COc1cc2c(cc1C(=O)NCc1ccc(OC(F)(F)F)cc1)CC[C@H]1C(C)(C)C(=O)C(C#N)=C[C@]21C

Continued, compound first:

SMILES	IC50 [nM]
CC1(C)C(=O)C(C#N)=C[C@]2(C)c3cc(O)c(C(=O)Nc4ccc(OC(F)(F)F)cc4)cc3CC[C@@H]12	2380
COc1cc(Br)c(Nc2nc(-c3c(C)nc4ncccn34)cs2)c(Br)c1	610
COc1cc2c(cc1C(=O)Nc1ccc(OC(F)(F)F)cc1)CC[C@H]1C(C)(C)C(=O)C=C[C@]21C	4090

System: HCT-116
Assay: Inhibition of Bmi1 protein expression in human HCT116 cells after 8 hrs by Western blot analysis
Format: functional, cell-based
Details: not given

SMILES	inhibition
CC1(C)C(=O)C(C#N)=C[C@]2(C)c3cc(O)c(C(=O)Nc4ccc(OC(F)(F)F)cc4)cc3CC[C@@H]12	inactive
COc1cc(Br)c(Nc2nc(-c3c(C)nc4ncccn34)cs2)c(Br)c1	Dose-dependent effect
COc1cc2c(cc1C(=O)Nc1ccc(OC(F)(F)F)cc1)CC[C@H]1C(C)(C)C(=O)C=C[C@]21C	inactive

Same assay, conditions: HCT-116, 8 h

IC50 [nM]	SMILES
700	COc1cc(Br)c(Nc2nc(-c3c(C)nc4ncccn34)cs2)c(Br)c1

System: not listed separately
Assay: Selectivity index, ratio of IC50 for HAF to IC50 for human HCT116 cells
Format: toxicity
Details: HAF cells versus HCT116 cells, read-out: Ratio IC50

SMILES	selectivity ratio
CC1(C)C(=O)C(C#N)=C[C@]2(C)c3cc(O)c(C(=O)Nc4ccc(OC(F)(F)F)cc4)cc3CC[C@@H]12	4.5 to 6.9
COc1cc2c(cc1C(=O)Nc1cccc(OC(F)(F)F)c1)CC[C@H]1C(C)(C)C(=O)C(C#N)=C[C@]21C	6.2 to 8.3
COc1cc(Br)c(Nc2nc(-c3c(C)nc4ncccn34)cs2)c(Br)c1	1.6 to 1.7
COc1cc2c(cc1C(=O)NCc1ccc(OC(F)(F)F)cc1)CC[C@H]1C(C)(C)C(=O)C(C#N)=C[C@]21C	3.2 to 5
COc1cc2c(cc1C(=O)Nc1ccc(OC(F)(F)F)cc1)CC[C@H]1C(C)(C)C(=O)C=C[C@]21C	3 to 3.8

Molecular target: T1, Polycomb complex protein BMI-1 (Homo sapiens) (UniProt P35226)
T1 sequence (whole entry): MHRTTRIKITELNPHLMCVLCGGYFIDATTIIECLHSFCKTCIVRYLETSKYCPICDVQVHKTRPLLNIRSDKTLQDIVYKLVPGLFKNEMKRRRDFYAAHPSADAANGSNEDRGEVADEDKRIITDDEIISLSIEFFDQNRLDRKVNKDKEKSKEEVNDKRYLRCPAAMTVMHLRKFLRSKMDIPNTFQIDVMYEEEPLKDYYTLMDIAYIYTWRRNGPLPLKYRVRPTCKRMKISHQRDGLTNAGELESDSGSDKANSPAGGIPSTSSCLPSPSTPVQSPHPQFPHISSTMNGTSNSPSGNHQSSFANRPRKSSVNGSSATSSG
Assay: Inhibition of Bmi1 in human HCT116 cells assessed as reduction in H2A-K119Ub level after 8 hrs by Western blot analysis
Format: cell-based
Details: not given
In short: as §1

inhibition	SMILES
Dose-dependent effect	COc1cc(Br)c(Nc2nc(-c3c(C)nc4ncccn34)cs2)c(Br)c1

System: HCT-116
Assay: Inhibition of colony formation in human HCT116 cells at 0.1 to 0.4 uM after 7 days by crystal violet staining based assay
Format: functional, cell-based
Details: not given

SMILES	inhibition
COc1cc(Br)c(Nc2nc(-c3c(C)nc4ncccn34)cs2)c(Br)c1	Active

System: not listed separately
Assay: Selectivity index, ratio of IC50 for HAF to IC50 for human HCT8 cells
Format: toxicity
Details: HAF cells versus HCT8 cells, read-out: Ratio IC50

SMILES	selectivity ratio
CC1(C)C(=O)C(C#N)=C[C@]2(C)c3cc(O)c(C(=O)Nc4ccc(OC(F)(F)F)cc4)cc3CC[C@@H]12	4.5 to 6.9
COc1cc2c(cc1C(=O)Nc1cccc(OC(F)(F)F)c1)CC[C@H]1C(C)(C)C(=O)C(C#N)=C[C@]21C	6.2 to 8.3
COc1cc(Br)c(Nc2nc(-c3c(C)nc4ncccn34)cs2)c(Br)c1	1.6 to 1.7
COc1cc2c(cc1C(=O)NCc1ccc(OC(F)(F)F)cc1)CC[C@H]1C(C)(C)C(=O)C(C#N)=C[C@]21C	3.2 to 5
COc1cc2c(cc1C(=O)Nc1ccc(OC(F)(F)F)cc1)CC[C@H]1C(C)(C)C(=O)C=C[C@]21C	3 to 3.8

System: HCT-116
Assay: Antitumor activity against human HCT116 cells xenografted in nude mouse assessed as reduction in Ki67 expression in tumor at 10 mg/kg/day, ip for 18 days by IHC analysis
Format: functional, organism-based
Details: not given
In short: as §2

SMILES	Activity
COc1cc(Br)c(Nc2nc(-c3c(C)nc4ncccn34)cs2)c(Br)c1	Active

System: HCT-116
Assay: Induction of apoptosis in human HCT116 cells at 1 uM after 48 hrs by Annexin V/propidium iodide staining based flow cytometry relative to control
Format: functional
Details: not given

SMILES	Activity [%]
COc1cc(Br)c(Nc2nc(-c3c(C)nc4ncccn34)cs2)c(Br)c1	14.74

System: not listed separately
Assay: Antiproliferative activity against HAF after 72 hrs by SRB assay
Parameters: species or system Homo sapiens
Details: not given

SMILES	IC50 [nM]
CC1(C)C(=O)C(C#N)=C[C@]2(C)c3cc(O)c(C(=O)Nc4ccc(OC(F)(F)F)cc4)cc3CC[C@@H]12	13800
COc1cc2c(cc1C(=O)Nc1cccc(OC(F)(F)F)c1)CC[C@H]1C(C)(C)C(=O)C(C#N)=C[C@]21C	3570
COc1cc(Br)c(Nc2nc(-c3c(C)nc4ncccn34)cs2)c(Br)c1	1030
COc1cc2c(cc1C(=O)NCc1ccc(OC(F)(F)F)cc1)CC[C@H]1C(C)(C)C(=O)C(C#N)=C[C@]21C	5190
COc1cc2c(cc1C(=O)Nc1ccc(OC(F)(F)F)cc1)CC[C@H]1C(C)(C)C(=O)C=C[C@]21C	17100

System: HCT-116
Assay: Antitumor activity against human HCT116 cells xenografted in nude mouse assessed as tumor growth inhibition at 10 mg/kg/day, ip for 18 days
Format: functional, organism-based
Details: not given
In short: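 Nude mice bearing subcutaneous HCT116 tumors, randomized four groups (n = 6 each), including a DMSO vehicle group. Dosing was intraperitoneal once daily for 18 days, then sacrifice. Removed tumors were weighed and tumor volume recorded, and body weight was followed. Significance was tested versus vehicle control.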

SMILES	TGI
COc1cc(Br)c(Nc2nc(-c3c(C)nc4ncccn34)cs2)c(Br)c1	Active

System: HCT-116
Assay: Antiproliferative activity against human HCT116 cells after 72 hrs by SRB assay
Format: functional, cell-based
Details: HCT-116, 72 h

IC50 [nM]	SMILES
430	COc1cc2c(cc1C(=O)Nc1cccc(OC(F)(F)F)c1)CC[C@H]1C(C)(C)C(=O)C(C#N)=C[C@]21C
1040	COc1cc2c(cc1C(=O)NCc1ccc(OC(F)(F)F)cc1)CC[C@H]1C(C)(C)C(=O)C(C#N)=C[C@]21C

The next lines start with the compound.

SMILES	IC50 [nM]
CC1(C)C(=O)C(C#N)=C[C@]2(C)c3cc(O)c(C(=O)Nc4ccc(OC(F)(F)F)cc4)cc3CC[C@@H]12	2000
COc1cc(Br)c(Nc2nc(-c3c(C)nc4ncccn34)cs2)c(Br)c1	650
COc1cc2c(cc1C(=O)Nc1ccc(OC(F)(F)F)cc1)CC[C@H]1C(C)(C)C(=O)C=C[C@]21C	4560
